Converted amounts (≈) assume the structure as drawn.

Holding throughout (assay type): functional, cell-based
The test system of test [1] is SK-OV-3. Kind of test: Cytotoxicity against human SKOV3 cells by MTT assay. The method, boiled down: (§1)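 In vitro MTT assay on human tumour cells: myeloid leukaemia K562 and HL-60, ovarian carcinoma Skov-3, epidermoid carcinoma A431, and lung adenocarcinoma A549. IC50 is the concentration that lowers optical density of treated cells by 50% relative to untreated cells. Values are means of three independent determinations.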

Test [2] concerns A-431. As to the kind of experiment: Cytotoxicity against human A431 cells by MTT assay. The method, boiled down: as §1
The test system of test [3] is A549. Kind of test: Cytotoxicity against human A549 cells by MTT assay. The method, boiled down:
as §1

The subject of test [4] is HepG2. Kind of test: Cytotoxicity against human HepG2 cells by MTT assay.
In test [5] the test system is K562. As to the kind of experiment: Cytotoxicity against human K562 cells by MTT assay. The method, boiled down: as §1
Test [6] has as its system HL-60. Kind of test: Cytotoxicity against human HL60 cells by MTT assay. The procedure, abridged:
as §1

On to `COc1ccc(C(=O)c2nnn3c2OCC3)cc1`, for which the IC50 in test [1] is 9.6 µg/mL (≈ 39.1 µM); in test [2], 1.9 µg/mL (≈ 7.75 µM); in test [3], 58 µg/mL (≈ 237 µM); in test [4] it was greater than 200 µg/mL; in test [5], 1 µg/mL (≈ 4.08 µM); in test [6], 21.1 µg/mL (≈ 86 µM).

In the case of `Cc1ccc(C(=O)c2nnn3c2NCC3)cc1`, the IC50 in test [1] is greater than 200 µg/mL; in test [2], greater than 200 µg/mL; in test [3], greater than 200 µg/mL; in test [4], greater than 200 µg/mL; in test [5], 9.4 µg/mL (≈ 41.2 µM); in test [6], greater than 200 µg/mL.

Regarding `Cc1ccc(C(=O)c2nnn3c2OCC3)cc1`, the IC50 in test [1] turned out to be 8.5 µg/mL (≈ 37.1 µM); in test [2], 12.7 µg/mL (≈ 55.4 µM); in test [3], 79 µg/mL (≈ 345 µM); in test [4], 198 µg/mL (≈ 864 µM); in test [5], 127 µg/mL (≈ 554 µM); in test [6], 13.7 µg/mL (≈ 59.8 µM).

Take `O=C(c1ccc(Cl)cc1)c1nnn2c1OCC2`: the IC50 in test [1] is 8.6 µg/mL (≈ 34.4 µM); in test [2], 3.8 µg/mL (≈ 15.2 µM); in test [3], 42 µg/mL (≈ 168 µM); in test [4], greater than 200 µg/mL; in test [5] it was greater than 200 µg/mL; in test [6], 6.5 µg/mL (≈ 26 µM).

Turning to `O=C(c1ccccc1)c1nnn2c1NCCC2`, the IC50 in test [1] was greater than 200 µg/mL; in test [2], greater than 200 µg/mL; in test [3], greater than 200 µg/mL; in test [4], greater than 200 µg/mL; in test [5], 28.6 µg/mL (≈ 125 µM); in test [6], greater than 200 µg/mL.

Regarding `O=C(c1ccc(Cl)cc1)c1nnn2c1NCCC2`, the half-inhibitory concentration (IC50) in test [1] was greater than 200 µg/mL; in test [2] it was greater than 200 µg/mL; in test [3] it was greater than 200 µg/mL; in test [4] it was greater than 200 µg/mL; in test [5] it was 3.2 µg/mL (≈ 12.2 µM); in test [6] it was greater than 200 µg/mL.

On to `Cc1ccc(C(=O)c2nnn3c2NCCC3)cc1`, for which the IC50 is 124 µg/mL (≈ 512 µM) in test [1]; greater than 200 µg/mL in test [2]; greater than 200 µg/mL in test [3]; greater than 200 µg/mL in test [4]; 1.5 µg/mL (≈ 6.19 µM) in test [5]; greater than 200 µg/mL in test [6].

Take `COc1ccc(C(=O)c2nnn3c2NCCC3)cc1`: the IC50 is 190 µg/mL (≈ 736 µM) in test [1]; 64.4 µg/mL (≈ 249 µM) in test [2]; greater than 200 µg/mL in test [3]; greater than 200 µg/mL in test [4]; 3.4 µg/mL (≈ 13.2 µM) in test [5]; greater than 200 µg/mL in test [6].

As to `O=C(c1ccccc1)c1nnn2c1NCC2`, the half-inhibitory concentration (IC50) in test [1] is greater than 200 µg/mL; in test [2] it was greater than 200 µg/mL; in test [3], greater than 200 µg/mL; in test [4], greater than 200 µg/mL; in test [5], 92 µg/mL (≈ 429 µM); in test [6], greater than 200 µg/mL.

Regarding `CC(=O)c1nnn2c1NCC2`, the IC50 in test [1], in test [2], in test [3], in test [4], in test [5] and in test [6] was greater than 200 µg/mL throughout.

On to `O=C(c1ccc(Cl)cc1)c1nnn2c1NCC2`, for which the IC50 in test [1] is greater than 200 µg/mL; in test [2], 57.6 µg/mL (≈ 232 µM); in test [3] it was greater than 200 µg/mL; in test [4], greater than 200 µg/mL; in test [5] it was 16.1 µg/mL (≈ 64.7 µM); in test [6] it was greater than 200 µg/mL.

As to `COc1ccc(C(=O)c2nnn3c2NCC3)cc1`, the IC50 in test [1] was 159 µg/mL (≈ 651 µM); in test [2], greater than 200 µg/mL; in test [3] it was greater than 200 µg/mL; in test [4] it was greater than 200 µg/mL; in test [5] it was 2.8 µg/mL (≈ 11.5 µM); in test [6] it was greater than 200 µg/mL.

With `O=C(c1ccccc1)c1nnn2c1OCC2`, the IC50 in test [1] is 66.1 µg/mL (≈ 307 µM); in test [2] it was 10.8 µg/mL (≈ 50.2 µM); in test [3] it was 78 µg/mL (≈ 362 µM); in test [4], greater than 200 µg/mL; in test [5] it was greater than 200 µg/mL; in test [6], 17.2 µg/mL (≈ 79.9 µM).

For the origin of these results see ChEMBL document CHEMBL1221240, “An efficient one-pot synthesis of heterocycle-fused 1,2,3-triazole derivatives as anti-cancer agents” (Bioorg Med Chem Lett, 2010).
